Assay results taken from ChEMBL document CHEMBL1821687, “Discovery, synthesis, and biological evaluation of novel SMN protein modulators” (J Med Chem, 2011).
The source made the active and inactive calls. No cut-off for these calls is given here.

What was measured:
[1] = molecular target: Survival motor neuron protein (Homo sapiens) (UniProt Q16637); experiment: Activation of SMN expressed in HEK293 cells assessed as rate of induction by SMN2-promotor driven luciferase reporter gene assay relative to basal level; format: cell-based; set-up: concentration or dose not given beside the values
Sequence of Survival motor neuron protein (Homo sapiens) (Q16637 whole entry): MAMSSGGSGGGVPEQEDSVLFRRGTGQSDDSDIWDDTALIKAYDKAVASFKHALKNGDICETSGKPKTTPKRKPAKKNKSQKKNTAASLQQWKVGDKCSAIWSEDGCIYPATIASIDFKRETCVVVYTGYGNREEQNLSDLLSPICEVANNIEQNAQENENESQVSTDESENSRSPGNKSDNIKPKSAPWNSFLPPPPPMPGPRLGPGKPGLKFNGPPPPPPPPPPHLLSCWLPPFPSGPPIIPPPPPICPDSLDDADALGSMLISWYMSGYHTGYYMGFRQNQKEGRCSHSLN
Summary of the method: (§1)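 HEK-293 cells stably carrying the SMN2 reporter construct, kept in DMEM with 10% FCS, glutamax, pyruvate, pen/strep and 200 µg/mL hygromycin, and assayed without hygromycin. 2,000 cells/well were plated and adhered overnight at 37 °C, 5% CO2. Compounds were added as a 7-point titration, 50 µM to 25 nM final, in 0.46% DMSO, for 30–36 h. OneGlo luminescence was normalized to 4.5 mM sodium butyrate (100%) and DMSO (0%).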

[2] = molecular target: Survival motor neuron protein (Homo sapiens) (UniProt Q16637); experiment: Activation of SMN expressed in HEK293 cells assessed as concentration required to reach 50% of maximum luciferase signal by SMN2-promotor driven luciferase reporter gene assay; format: cell-based; summary of the method: as §1

| SMILES | Activity [1] [%] | Activity [2] |
| --- | --- | --- |
| CN(C)c1cccc(-c2ncc(F)c(N3CCC(C(N)=O)CC3)n2)c1 | 141 | 3.07 µM |
| CN(C)c1cccc(-c2ncnc(N3CCC(C(N)=O)CC3)n2)c1 | 200 | 1.22 µM |
| CCOC(=O)C1CCN(c2nc(-c3ccc(Br)cc3)cs2)CC1 | 550 | 7.72 µM |
| NC(=O)C1CCN(c2nnc(-c3ccc(Br)cc3)s2)CC1 | – | inactive |
| NC(=O)C1CCN(c2nc(-c3ccc(N)cc3)cs2)CC1 | – | inactive |
| CS(=O)(=O)c1cccc(-c2csc(N3CCC(C(N)=O)CC3)n2)c1 | – | inactive |
| NC(=O)C1CCN(c2nc(-c3ccc4c(c3)OCCCO4)cs2)CC1 | 443 | 0.49 µM |
| CN(C)c1cccc(-c2nc(N3CCC(C(N)=O)CC3)ncc2F)c1 | 373 | 0.387 µM |
| NC(=O)C1CCN(c2nc(-c3ccccc3-c3ccccc3)cs2)CC1 | – | inactive |
| NC(=O)C1CCN(c2nc(-c3ccc(Oc4ccccc4)cc3)cs2)CC1 | 240 | 4.87 µM |
| CN(C)c1cccc(-c2cnc(N3CCC(c4ncc[nH]4)CC3)s2)c1 | 188 | 7.72 µM |
| Cc1ccc(-c2nnc(N3CCC(C(N)=O)CC3)s2)cc1 | 54 | 0.244 µM |
| O=S(=O)(c1ccccc1)N1CCN(c2nc(-c3ccc(Br)cc3)cs2)CC1 | – | inactive |
| NC(=O)C1CCN(c2nc(-c3cccc(Br)c3)cs2)CC1 | 57 | 30.8 µM |
| NC(=O)C1CCN(c2nc(-c3ccccc3Cl)cs2)CC1 | 57 | 7.72 µM |
| COc1ccc(-c2cnc(N3CCC(C(N)=O)CC3)s2)cc1OC | 209 | 9.72 µM |
| N#Cc1ccc(-c2csc(N3CCC(C(N)=O)CC3)n2)cc1 | 49 | 9.72 µM |
| COc1cc(OC)cc(-c2csc(N3CCC(C(N)=O)CC3)n2)c1 | 45 | 7.72 µM |
| NC(=O)C1CCN(c2nc(-c3ccc4ccccc4c3)cs2)CC1 | 162 | 7.72 µM |
| CC(=O)Nc1ccc(-c2csc(N3CCC(C(N)=O)CC3)n2)cc1 | – | inactive |
| CS(=O)(=O)c1ccccc1-c1csc(N2CCC(C(N)=O)CC2)n1 | – | inactive |
| CS(=O)(=O)c1ccc(-c2csc(N3CCC(C(N)=O)CC3)n2)cc1 | – | inactive |
| Cc1cccc(-c2csc(N3CCC(C(N)=O)CC3)n2)c1 | 187 | 30.7 µM |
| Cn1ccc2cc(-c3csc(N4CCC(C(N)=O)CC4)n3)ccc21 | 534 | 7.72 µM |

| SMILES | Activity [1] [%] | Activity [2] |
| --- | --- | --- |
| NC(=O)C1CCN(c2nc(-c3cccs3)cs2)CC1 | 51 | 7.72 µM |
| CC(C)Oc1ccc(-c2csc(N3CCC(C(N)=O)CC3)n2)cc1 | 178 | 3.87 µM |
| CN(C)c1ccccc1-c1csc(N2CCC(C(N)=O)CC2)n1 | – | inactive |
| CNC(=O)C1CCN(c2nc(-c3ccc(Br)cc3)cs2)CC1 | 101 | 7.72 µM |
| CC(C)(C)OC(=O)NC1CCN(c2nc(-c3ccc(Br)cc3)cs2)CC1 | – | inactive |
| O=C(NCc1ccccc1)C1CCN(c2nc(-c3ccc(Br)cc3)cs2)CC1 | – | inactive |
| NC(=O)C1CCN(c2nc(-c3ccc(N4CCCCC4)nc3)cs2)CC1 | – | 6.13 µM |
| NC(=O)C1CCN(c2nccc(Cl)n2)CC1 | – | inactive |
| NC(=O)C1CCN(c2nc(-c3cccc(N)c3)cs2)CC1 | – | inactive |
| NC(=O)C1CCN(c2nc(-c3cccc(F)c3)cs2)CC1 | 64 | 9.72 µM |
| NC(=O)C1CCN(c2nc(-c3cccc4sc5ccccc5c34)cs2)CC1 | 369 | 30.7 µM |
| COc1cccc(-c2csc(N3CCC(C(N)=O)CC3)n2)c1 | 357 | 1.94 µM |
| NC(=O)C1CCN(c2nc(-c3cccc(C(F)(F)F)c3)cs2)CC1 | – | 3.87 µM |
| O=C(NCCCc1ccccc1)C1CCN(c2nc(-c3ccc(Br)cc3)cs2)CC1 | – | inactive |
| NC(=O)C1CCN(c2ncc(Br)s2)CC1 | – | inactive |
| NC(=O)C1CCN(c2ncc(-c3ccc(Br)cc3)s2)CC1 | 599 | 0.224 µM |
| NC(=O)C1CCN(c2nc(-c3cccnc3)cs2)CC1 | – | inactive |
| NC(=O)C1CCN(c2nc(-c3ccccc3C(F)(F)F)cs2)CC1 | – | inactive |
| Brc1ccc(-c2csc(N3CCOCC3)n2)cc1 | – | inactive |
| O=C(Nc1ccccc1)C1CCN(c2nc(-c3ccc(Br)cc3)cs2)CC1 | 262 | 2.44 µM |
| CC(C)Oc1cccc(-c2csc(N3CCC(C(N)=O)CC3)n2)c1 | 605 | 0.77 µM |
| Brc1ccc(-c2csc(N3CCNCC3)n2)cc1 | -97 | 24.4 µM |
| NC(=O)C1CCN(c2nc(-c3cccc4ccccc34)cs2)CC1 | – | inactive |
| NC(=O)C1CCN(c2cc(-c3ccc4c(c3)OCCCO4)ncn2)CC1 | 211 | 7.72 µM |

| SMILES | Activity [1] [%] | Activity [2] |
| --- | --- | --- |
| NC(=O)C1CCN(c2nc(-c3ccc4c(c3)OCC4)cs2)CC1 | 401 | 12.2 µM |
| CN(C)c1cccc(-c2cnc(N3CCC(C(N)=O)CC3)nc2)c1 | 236 | 0.613 µM |
| COc1cc(-c2csc(N3CCC(C(N)=O)CC3)n2)cc(OC)c1OC | 73 | 19.4 µM |
| NC(=O)C1CCN(c2nc(-c3ccc(C(F)(F)F)cc3)cs2)CC1 | 386 | 2.44 µM |
| O=C(NCCCCc1ccccc1)C1CCN(c2nc(-c3ccc(Br)cc3)cs2)CC1 | – | inactive |
| Cc1noc(C)c1-c1csc(N2CCC(C(N)=O)CC2)n1 | – | inactive |
| NC(=O)C1CCN(c2ncc(-c3cccc(F)c3)s2)CC1 | 601 | 2.44 µM |
| O=C(C1CCN(c2nc(-c3ccc(Br)cc3)cs2)CC1)N1CCNCC1 | – | inactive |
| COc1ccc(-c2csc(N3CCC(C(N)=O)CC3)n2)cc1OC | 59 | 12.2 µM |
| NC(=O)C1CCN(c2nc(-c3ccc4c(c3)OCCO4)cs2)CC1 | 459 | 0.77 µM |
| NC(=O)C1CCN(c2nc(-c3ccc4occc(=O)c4c3)cs2)CC1 | 589 | 15.4 µM |
| Cc1ccc(-c2csc(N3CCC(C(N)=O)CC3)n2)cc1 | 439 | 1.22 µM |
| CN(C)c1cccc(-c2cnc(N3CCC(C(N)=O)CC3)s2)c1 | 550 | 0.039 µM |
| CC(=O)C1CCN(c2ncc(-c3cccc(N(C)C)c3)s2)CC1 | 224 | 3.07 µM |
| Brc1ccc(-c2csc(N3CCC(c4nnn[nH]4)CC3)n2)cc1 | 67 | 12.2 µM |
| NC(=O)C1CCN(c2nc(-c3ccccc3)cs2)CC1 | 167 | 7.72 µM |
| NC(=O)C1CCN(c2nc(-c3ccc(Cl)cc3)cs2)CC1 | 381 | 2.44 µM |
| Cc1ccc(-c2ccnc(N3CCC(C(N)=O)CC3)n2)cc1 | 444 | 0.387 µM |
| CC(C)COc1ccc(-c2csc(N3CCC(C(N)=O)CC3)n2)cc1 | 54 | 3.07 µM |
| O=C(c1ccco1)N1CCN(c2nc(-c3ccc(Br)cc3)cs2)CC1 | – | inactive |
| NC(=O)C1CCN(c2nc(-c3ccccc3[N+](=O)[O-])cs2)CC1 | – | inactive |
| NC(=O)C1CCN(c2ncc(-c3ccc(Cl)cc3)s2)CC1 | 498 | 0.154 µM |
| N#CC1CCN(c2nc(-c3ccc(Br)cc3)cs2)CC1 | 78 | 30.7 µM |
| NC(=O)C1CCN(c2nc(-c3ccc(OCc4ccccc4)cc3)cs2)CC1 | – | inactive |

| SMILES | Activity [1] [%] | Activity [2] |
| --- | --- | --- |
| Cc1cnc(N2CCC(C(N)=O)CC2)nc1-c1cccc(N(C)C)c1 | – | inactive |
| CC(=O)N1CCN(c2nc(-c3ccc(Br)cc3)cs2)CC1 | 234 | 3.07 µM |
| NC(=O)C1CCN(c2nc(-c3ccc([N+](=O)[O-])cc3)cs2)CC1 | 254 | 15.4 µM |
| NC(=O)C1CCN(c2ncc(-c3cccc(N4CCCCC4)c3)s2)CC1 | 565 | 1.54 µM |
| NC(=O)C1CCN(c2ncc(Br)cn2)CC1 | – | inactive |
| NC(=O)C1CCN(c2ncnc(-c3ccc4c(c3)OCCCO4)n2)CC1 | 186 | 2.44 µM |
| NC1CCN(c2nc(-c3ccc(Br)cc3)cs2)CC1 | 182 | 2.44 µM |
| NC(=O)N1CCN(c2nc(-c3ccc(Br)cc3)cs2)CC1 | 89 | 12.2 µM |
| NC(=O)C1CCN(c2nc(-c3ccc(-c4ccccc4)cc3)cs2)CC1 | 58 | 24.4 µM |
| N#Cc1cccc(-c2csc(N3CCC(C(N)=O)CC3)n2)c1 | – | inactive |
| NC(=O)C1CCN(c2ncc(-c3ccc4c(c3)OCO4)s2)CC1 | 590 | 0.049 µM |
| NC(=O)C1CCN(c2nc(-c3cc4ccccc4o3)cs2)CC1 | – | 15.4 µM |
| CC(=O)c1cccc(-c2csc(N3CCC(C(N)=O)CC3)n2)c1 | 356 | 3.87 µM |
| NC(=O)C1CCN(c2nc(-c3cccc(Cl)c3)cs2)CC1 | 53 | 12.2 µM |
| O=C(c1ccccc1)N1CCN(c2nc(-c3ccc(Br)cc3)cs2)CC1 | – | inactive |
| CC(C(=O)O)c1ccc(N2Cc3ccccc3C2=O)cc1 (stereo not drawn) | – | > 1 µM |
| COc1ccccc1-c1csc(N2CCC(C(N)=O)CC2)n1 | – | inactive |
| CC(=O)C1CCN(c2ncc(-c3ccc4c(c3)OCCCO4)s2)CC1 | – | inactive |
| CS(=O)(=O)N1CCN(c2nc(-c3ccc(Br)cc3)cs2)CC1 | – | inactive |
| NC(=O)C1CCN(c2nc(-c3ccccc3Br)cs2)CC1 | – | inactive |
| N#Cc1ccccc1-c1csc(N2CCC(C(N)=O)CC2)n1 | – | inactive |
